Results as given in ChEMBL document CHEMBL2034859, “Simple, fast and efficient synthesis of β-keto esters from the esters of heteroaryl compounds, its antimicrobial study and cytotoxicity towards various cancer cell lines” (Bioorg Med Chem Lett, 2012).
Values after ≈ are worked out from the molar mass of the structure shown.

Tests used:
Talaromyces marneffei [1] = test: Antifungal activity against Penicillium marneffei after 3 to 4 days by disc diffusion method; format: functional
[2] = tested on: Trichophyton mentagrophytes; test: Antifungal activity against Trichophyton mentagrophytes after 3 to 4 days by disc diffusion method; format: functional
Aspergillus flavus [3] = test: Antifungal activity against Aspergillus flavus NCIM 524 after 3 to 4 days; format: functional
Aspergillus fumigatus [4] = test: Antifungal activity against Aspergillus fumigatus NCIM 902 after 3 to 4 days; format: functional
Procedure, shortened: (§1)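 Compounds were dissolved in DMSO and tested by serial plate dilution. Activity was read as the diameter of the inhibition zone, with ciclopiroxolamine as the reference standard. Penicillium marneffei and Trichophyton mentagrophytes were recultured isolates.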

Talaromyces marneffei [5] = test: Antifungal activity against Penicillium marneffei after 3 to 4 days; format: functional
[6] = tested on: Trichophyton mentagrophytes; test: Antifungal activity against Trichophyton mentagrophytes after 3 to 4 days; format: functional; procedure, shortened: as §1
NCI-H460 [7] = test: Cytotoxicity against human NCI-H460 cells at 10 uM after 48 hrs by WST-1 assay; format: functional
Procedure, shortened: (§2)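 Cells from ATCC, grown in DMEM with 10% heat-inactivated FBS at 37 °C in humidified 5% CO2. Log-phase cells seeded at 5 × 10^3 cells/well and left to recover overnight, then exposed to varying compound concentrations for 48 h. Controls received medium with 0.2% DMSO vehicle. CCK-8 ([…]) reagent added at 5 µL/well for 2 h, then absorbance read.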

HCT-116 [8] = test: Cytotoxicity against human HCT116 cells at 10 uM after 48 hrs by WST-1 assay; format: functional
Procedure, shortened: (§3)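 Cells from ATCC were grown in DMEM with 10% heat-inactivated FBS at 37 °C in 5% CO2. Log-phase cells were seeded at 5 × 10^3 per well and left to recover overnight. They were then exposed to a range of compound concentrations for 48 h, with 0.2% DMSO as the vehicle control. CCK-8 (WST) reagent was added for 2 h and absorbance was measured.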

ACHN [9] = test: Cytotoxicity against human ACHN cells at 10 uM after 48 hrs by WST-1 assay; format: functional; procedure, shortened: as §3
Calu-1 [10] = test: Cytotoxicity against human Calu1 cells at 10 uM after 48 hrs by WST-1 assay; format: functional; procedure, shortened: as §3
PANC-1 [11] = test: Cytotoxicity against human PANC1 cells at 10 uM after 48 hrs by WST-1 assay; format: functional; procedure, shortened: as §2
Escherichia coli [12] = test: Antibacterial activity against Escherichia coli ATCC 25922 after 24 hrs by disc diffusion method; format: functional
Procedure, shortened: (§4)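 Disc diffusion susceptibility test. The Klebsiella pneumoniae strain was a recultured isolate, not an ATCC stock.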

Staphylococcus aureus [13] = test: Antibacterial activity against Staphylococcus aureus ATCC 25923 after 24 hrs by disc diffusion method; format: functional; procedure, shortened: as §4
Pseudomonas aeruginosa [14] = test: Antibacterial activity against Pseudomonas aeruginosa ATCC 27853 after 24 hrs by disc diffusion method; format: functional; procedure, shortened: as §4
Klebsiella pneumoniae [15] = test: Antibacterial activity against Klebsiella pneumoniae after 24 hrs by disc diffusion method; format: functional; procedure, shortened: as §4
Escherichia coli [16] = test: Antibacterial activity against Escherichia coli ATCC 25922 after 24 hrs; format: functional; settings: ATCC 25922, 24 h
Staphylococcus aureus [17] = test: Antibacterial activity against Staphylococcus aureus ATCC 25923 after 24 hrs; format: functional; settings: ATCC 25923, 24 h
Pseudomonas aeruginosa [18] = test: Antibacterial activity against Pseudomonas aeruginosa ATCC 27853 after 24 hrs; format: functional; settings: ATCC 27853, 24 h
Klebsiella pneumoniae [19] = test: Antibacterial activity against Klebsiella pneumoniae after 24 hrs; format: functional
Aspergillus fumigatus [20] = test: Antifungal activity against Aspergillus fumigatus NCIM 902 after 3 to 4 days by disc diffusion method; format: functional
Aspergillus flavus [21] = test: Antifungal activity against Aspergillus flavus NCIM 524 after 3 to 4 days by serial plate dilution method
NCI-H460 [22] = test: Cytotoxicity against human NCI-H460 cells at 1000 nM after 48 hrs by WST-1 assay; format: functional; procedure, shortened: as §2
HCT-116 [23] = test: Cytotoxicity against human HCT116 cells at 1000 nM after 48 hrs by WST-1 assay; format: functional; procedure, shortened: as §3
ACHN [24] = test: Cytotoxicity against human ACHN cells at 1000 nM after 48 hrs by WST-1 assay; format: functional; procedure, shortened: as §3
Calu-1 [25] = test: Cytotoxicity against human Calu1 cells at 1000 nM after 48 hrs by WST-1 assay; format: functional; procedure, shortened: as §3
PANC-1 [26] = test: Cytotoxicity against human PANC1 cells at 1000 nM after 48 hrs by WST-1 assay; format: functional; procedure, shortened: as §2

Structure (SMILES)	inhibition zone (IZ) (Talaromyces marneffei [1]) [mm]	inhibition zone (IZ) [2] [mm]	MIC (Aspergillus flavus [3]) [µg/mL]	MIC (Aspergillus fumigatus [4]) [µg/mL]	MIC (Talaromyces marneffei [5]) [µg/mL]	MIC [6] [µg/mL]	Activity (NCI-H460 [7]) [%]	Activity (HCT-116 [8]) [%]	Activity (ACHN [9]) [%]	Activity (Calu-1 [10]) [%]	Activity (PANC-1 [11]) [%]	inhibition zone (IZ) (Escherichia coli [12]) [mm]	inhibition zone (IZ) (Staphylococcus aureus [13]) [mm]	inhibition zone (IZ) (Pseudomonas aeruginosa [14]) [mm]	inhibition zone (IZ) (Klebsiella pneumoniae [15]) [mm]	MIC (Escherichia coli [16]) [µg/mL]	MIC (Staphylococcus aureus [17]) [µg/mL]	MIC (Pseudomonas aeruginosa [18]) [µg/mL]	MIC (Klebsiella pneumoniae [19]) [µg/mL]	inhibition zone (IZ) (Aspergillus fumigatus [20]) [mm]	other results
CCOC(=O)CC(=O)c1cc2ccccc2cn1	25	23	6.25 (≈ 25.7 µM)	6.25 (≈ 25.7 µM)	6.25 (≈ 25.7 µM)	6.25 (≈ 25.7 µM)	17	29	30	21	23	19	16	22	23	12.5 (≈ 51.4 µM)	12.5 (≈ 51.4 µM)	12.5 (≈ 51.4 µM)	12.5 (≈ 51.4 µM)	23	inhibition zone (IZ) (Aspergillus flavus [21]): 27 mm
CCOC(=O)CC(=O)c1cccc2sc(Br)nc12	17	17	12.5 (≈ 38.1 µM)	12.5 (≈ 38.1 µM)	12.5 (≈ 38.1 µM)	12.5 (≈ 38.1 µM)	14	39	31	19	27	22	21	22	23	6.25 (≈ 19 µM)	6.25 (≈ 19 µM)	6.25 (≈ 19 µM)	6.25 (≈ 19 µM)	18	inhibition zone (IZ) (Aspergillus flavus [21]): 19 mm
Nc1ccn([C@@H]2O[C@H](CO)[C@@H](O)C2(F)F)c(=O)n1 [GEMCITABINE]	–	–	–	–	–	–	–	–	–	–	–	–	–	–	–	–	–	–	–	–	Activity (NCI-H460 [22]): 73%; Activity (HCT-116 [23]): 74%; Activity (ACHN [24]): 73%; Activity (Calu-1 [25]): 71%; Activity (PANC-1 [26]): 79%
